Experimental data: ChEMBL document CHEMBL1128351, “A novel pyrrolidine analog of histamine as a potent, highly selective histamine H3 receptor agonist” (J Med Chem, 1995)
Activity calls are given as the source filed them. The calls are words filed in the database; no cut-off is given here.

Key:
[1] = molecular target: Histamine H3 receptor (Cavia porcellus, UniProt Q9JI35); experiment: Binding affinity against Histamine H3 receptor
Method in brief: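 H3 receptor binding Ki values are the mean of two independent experiments, with errors given as the range from the mean.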

[2] = molecular target: Histamine H1 receptor (Cavia porcellus) (UniProt P31389); conditions: Ileum, 10 uM
[3] = molecular target: Histamine H3 receptor (Cavia porcellus) (UniProt Q9JI35); conditions: Ileum
[4] = tested on: Cavia porcellus; experiment: Effective dose was tested in vivo for 50% inhibition by an H1 histamine-mediated bronchospasm in guinea pig; assay type: functional; conditions: Bronchiole
[5] = tested on: Cavia porcellus; experiment: Effective dose was tested in vivo for 50% inhibition by an electrically induced CNS hypertension model after iv administration.; assay type: functional
Method in brief: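 H3 agonist activity was measured in a CNS hypertension model with intravenous dosing. Values are ED50 in mg/kg, or % of the activity of the reference H3 agonist at 0.3 mg/kg.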

[6] = molecular target: Histamine H1 receptor (Cavia porcellus, UniProt P31389); experiment: Binding affinity against H1 receptor
[7] = tested on: Cavia porcellus; experiment: Effective dose was tested in vivo for 50% inhibition by an H1 histamine-mediated bronchospasm after iv administration in guinea pig; assay type: functional; conditions: Bronchiole
Method in brief: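 Given intravenously and measured in an H1 histamine-mediated bronchospasm model. Value is expressed as ED50 in mg/kg.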

[8] = molecular target: Histamine H1 receptor (Cavia porcellus) (UniProt P31389); conditions: Ileum
[9] = molecular target: Histamine H3 receptor (Cavia porcellus) (UniProt Q9JI35); conditions: Ileum, 1 uM

Chain of Histamine H3 receptor (Cavia porcellus) (Q9JI35 whole entry): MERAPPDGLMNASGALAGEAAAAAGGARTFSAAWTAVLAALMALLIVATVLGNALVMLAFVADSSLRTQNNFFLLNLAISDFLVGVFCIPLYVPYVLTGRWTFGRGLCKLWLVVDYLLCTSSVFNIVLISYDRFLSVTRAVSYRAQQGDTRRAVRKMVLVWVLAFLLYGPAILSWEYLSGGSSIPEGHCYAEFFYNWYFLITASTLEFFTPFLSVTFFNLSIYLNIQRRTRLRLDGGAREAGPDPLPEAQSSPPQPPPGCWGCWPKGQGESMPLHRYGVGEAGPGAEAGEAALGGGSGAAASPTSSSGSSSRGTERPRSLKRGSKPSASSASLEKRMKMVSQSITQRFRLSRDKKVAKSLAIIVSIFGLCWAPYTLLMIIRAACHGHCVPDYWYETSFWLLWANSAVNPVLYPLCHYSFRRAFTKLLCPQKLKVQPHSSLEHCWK
Chain of Histamine H3 receptor (Q9JI35 whole entry): as above
Chain of Histamine H1 receptor (P31389 whole entry): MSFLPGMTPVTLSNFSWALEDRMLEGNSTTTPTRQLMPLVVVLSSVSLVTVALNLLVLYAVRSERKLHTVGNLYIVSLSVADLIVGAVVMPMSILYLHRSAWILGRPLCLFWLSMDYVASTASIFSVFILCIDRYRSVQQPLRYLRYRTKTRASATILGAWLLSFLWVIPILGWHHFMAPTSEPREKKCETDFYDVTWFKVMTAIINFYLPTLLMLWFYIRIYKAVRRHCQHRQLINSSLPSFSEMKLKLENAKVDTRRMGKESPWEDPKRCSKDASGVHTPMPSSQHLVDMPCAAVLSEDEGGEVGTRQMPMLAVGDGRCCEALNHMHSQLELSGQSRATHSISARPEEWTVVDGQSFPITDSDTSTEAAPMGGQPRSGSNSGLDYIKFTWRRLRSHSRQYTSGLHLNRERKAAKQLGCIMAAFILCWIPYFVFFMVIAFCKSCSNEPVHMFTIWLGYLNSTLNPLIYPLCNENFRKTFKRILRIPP
Chain of Histamine H1 receptor (Cavia porcellus) (P31389 whole entry): as above

Compound: C[C@@]1(N)CCCC[C@@H]1c1cnc[nH]1 (racemic)
- Ki [1]: > 2000 nM

Compound: C[C@@H](N)[C@@H](C)c1c[nH]cn1 (racemic)
- Ki [1]: 11 nM

Compound: C[C@H](c1c[nH]cn1)[C@@H](C)N (racemic)
- Ki [1]: 0.8 nM

Compound: C[C@H]1NCC[C@@H]1c1c[nH]cn1 [listing 1 of 2 here]
- pD2 [2]: inactive
- pD2 [3]: 7.1

Compound: C[C@H]1NCC[C@@H]1c1c[nH]cn1 [listing 2 of 2 here]
- ED50 [4]: > 100 mg/kg
- ED50 [5]: 0.18 mg/kg
- Ki [1]: 2.8 nM
- Ki [6]: > 10000 nM

Compound: C[C@@H](N)Cc1c[nH]cn1
- ED50 [5]: 0.1 mg/kg
- Ki [1]: 1.5 nM
- Ki [6]: > 10000 nM
- ED50 [7]: 1.7 mg/kg
- pD2 [8]: 5.4
- pD2 [3]: 8.2

Compound: N[C@H]1CCC[C@@H]1c1cnc[nH]1 (racemic)
- Ki [1]: 740 nM

Compound: C[C@H]1NCC[C@@H]1c1c[nH]cn1 (racemic)
- Ki [1]: 8.7 nM

Compound: C[C@@H]1NCC[C@H]1c1c[nH]cn1
- Ki [1]: 33 nM
- Ki [6]: > 10000 nM
- pD2 [9]: inactive

Compound: C[C@]1(N)CCCC[C@@H]1c1c[nH]cn1 (racemic)
- Ki [1]: > 2000 nM
